Data reported in ChEMBL document CHEMBL2146466, “Evaluation of dimerization-inhibitory activities of cyclic peptides containing a β-hairpin loop sequence of the EGF receptor” (2012).
Activity calls are given as the source filed them. No cut-off for these calls is given here. Where a SMILES comes first, the peptide text is derived from it.

target: Epidermal growth factor receptor (Homo sapiens) (UniProt P00533); assay: Inhibition of human recombinant EGF receptor dimerization expressed in A431 cells at 10 uM after 10 mins by immunoblotting analysis relative to control; format: cell-based; conditions: A-431
Sequence (P00533 whole entry): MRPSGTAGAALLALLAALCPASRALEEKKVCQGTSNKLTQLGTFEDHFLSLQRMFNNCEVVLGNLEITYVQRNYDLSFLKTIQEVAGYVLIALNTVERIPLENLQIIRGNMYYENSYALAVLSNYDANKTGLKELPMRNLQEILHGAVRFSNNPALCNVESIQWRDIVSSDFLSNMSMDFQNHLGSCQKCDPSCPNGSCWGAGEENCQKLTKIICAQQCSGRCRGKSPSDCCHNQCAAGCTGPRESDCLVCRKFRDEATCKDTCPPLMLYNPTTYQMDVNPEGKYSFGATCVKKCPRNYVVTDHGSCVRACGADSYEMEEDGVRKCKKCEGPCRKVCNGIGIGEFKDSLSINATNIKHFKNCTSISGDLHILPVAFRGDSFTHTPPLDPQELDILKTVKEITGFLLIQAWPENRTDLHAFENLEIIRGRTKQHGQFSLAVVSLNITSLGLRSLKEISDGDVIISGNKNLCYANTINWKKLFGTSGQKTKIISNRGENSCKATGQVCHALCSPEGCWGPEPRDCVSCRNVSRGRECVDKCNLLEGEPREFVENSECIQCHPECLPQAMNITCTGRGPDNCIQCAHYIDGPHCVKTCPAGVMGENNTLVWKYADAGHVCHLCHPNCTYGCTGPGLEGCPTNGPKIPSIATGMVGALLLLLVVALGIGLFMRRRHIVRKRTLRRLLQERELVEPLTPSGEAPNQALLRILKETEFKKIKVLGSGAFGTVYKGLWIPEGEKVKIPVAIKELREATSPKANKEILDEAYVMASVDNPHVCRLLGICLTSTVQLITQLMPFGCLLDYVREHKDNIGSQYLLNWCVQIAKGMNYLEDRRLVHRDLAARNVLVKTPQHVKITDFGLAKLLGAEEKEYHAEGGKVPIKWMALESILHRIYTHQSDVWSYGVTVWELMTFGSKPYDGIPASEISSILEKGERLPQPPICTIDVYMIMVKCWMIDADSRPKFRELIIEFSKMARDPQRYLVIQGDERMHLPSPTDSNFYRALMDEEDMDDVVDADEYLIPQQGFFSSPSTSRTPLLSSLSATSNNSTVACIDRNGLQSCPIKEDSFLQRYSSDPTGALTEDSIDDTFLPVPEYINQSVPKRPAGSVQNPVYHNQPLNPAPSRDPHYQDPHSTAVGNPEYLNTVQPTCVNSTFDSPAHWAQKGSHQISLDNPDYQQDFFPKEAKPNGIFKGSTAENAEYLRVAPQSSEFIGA
Summary of the method: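 Confluent A431 cells were solubilized in 20 mM HEPES pH 7.4 with 1% Triton X-100, 10% glycerol, 1 mM EGTA and 1 mM PMSF, and the extract was spun at 250,000×g. Supernatant at 2 µg/µL protein was pre-treated 60 min with 10 µM peptide, then given 0.21 µM human EGF for 10 min. Cross-linking was with 1 mM BS³ for 10 min, quenched with glycine. Dimer and monomer were resolved by SDS-PAGE and anti-EGFR immunoblot, with ECL quantification. Dimer without peptide was set to 1.0; mean ± SD of at least three experiments in duplicate.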

Row | SMILES | inhibition
1 | CSCC[C@@H]1NC(=O)[C@H](CCC(N)=O)NC(=O)[C@H](Cc2ccc(O)cc2)NC(=O)[C@H]([C@@H](C)O)NC(=O)[C@H]([C@@H](C)O)NC(=O)[C@@H]2CCCN2C(=O)[C@H](CC(N)=O)NC(=O)[C@H](Cc2ccc(O)cc2)NC(=O)[C@@H](NC(=O)[C@H](CCSC)NC(=O)[C@@H](N)CC(C)C)CSSC[C@@H](C(=O)O)NC1=O (HELM PEPTIDE1{L.M.C.Y.N.P.T.T.Y.Q.M.C}$PEPTIDE1,PEPTIDE1,3:R3-12:R3$$$V2.0) | Active
2 | CSCC[C@@H]1NC(=O)[C@H](CCC(N)=O)NC(=O)[C@H](Cc2ccc(O)cc2)NC(=O)[C@H]([C@@H](C)O)NC(=O)[C@H]([C@@H](C)O)NC(=O)[C@@H]2CCCN2C(=O)[C@H](CC(N)=O)NC(=O)[C@H](Cc2ccc(O)cc2)NC(=O)[C@@H](N)CSSC[C@@H](C(=O)N[C@H](C(=O)N[C@@H](CC(N)=O)C(=O)N2CCC[C@H]2C(=O)N[C@@H](CCC(=O)O)C(=O)O)C(C)C)NC1=O (HELM PEPTIDE1{C.Y.N.P.T.T.Y.Q.M.C.V.N.P.E}$PEPTIDE1,PEPTIDE1,1:R3-10:R3$$$V2.0) | inactive
3 | CSCC[C@@H]1NC(=O)[C@H](CCC(N)=O)NC(=O)[C@H](Cc2ccc(O)cc2)NC(=O)[C@H]([C@@H](C)O)NC(=O)[C@H]([C@@H](C)O)NC(=O)[C@@H]2CCCN2C(=O)[C@H](CC(N)=O)NC(=O)[C@H](Cc2ccc(O)cc2)NC(=O)[C@H](CC(C)C)NC(=O)[C@H](CCSC)NC(=O)[C@@H](N)CSSC[C@@H](C(=O)O)NC(=O)[C@H](C(C)C)NC(=O)[C@H](CC(=O)O)NC1=O (HELM PEPTIDE1{C.M.L.Y.N.P.T.T.Y.Q.M.D.V.C}$PEPTIDE1,PEPTIDE1,1:R3-14:R3$$$V2.0) | Active
4 | CC(C)C[C@H](N)C(=O)N[C@H]1CSSC[C@@H](C(=O)N[C@@H](CC(=O)O)C(=O)O)NC(=O)[C@H](CCC(N)=O)NC(=O)[C@H](Cc2ccc(O)cc2)NC(=O)[C@H]([C@@H](C)O)NC(=O)[C@H]([C@@H](C)O)NC(=O)[C@@H]2CCCN2C(=O)[C@H](CC(N)=O)NC1=O (HELM PEPTIDE1{L.C.N.P.T.T.Y.Q.C.D}$PEPTIDE1,PEPTIDE1,2:R3-9:R3$$$V2.0) | inactive
5 | CSCC[C@@H]1NC(=O)[C@H](CCC(N)=O)NC(=O)[C@H](Cc2ccc(O)cc2)NC(=O)[C@H]([C@@H](C)O)NC(=O)[C@H]([C@@H](C)O)NC(=O)[C@@H]2CCCN2C(=O)[C@H](CC(N)=O)NC(=O)[C@H](C)NC(=O)[C@@H](N)CSSC[C@@H](C(=O)O)NC1=O (HELM PEPTIDE1{C.A.N.P.T.T.Y.Q.M.C}$PEPTIDE1,PEPTIDE1,1:R3-10:R3$$$V2.0) | inactive
6 | C[C@@H](O)[C@@H]1NC(=O)[C@H]([C@@H](C)O)NC(=O)[C@@H]2CCCN2C(=O)[C@H](CC(N)=O)NC(=O)[C@H](Cc2ccc(O)cc2)NC(=O)[C@@H](N)CSSC[C@@H](C(=O)N[C@@H](CC(=O)O)C(=O)O)NC(=O)[C@H](CCC(N)=O)NC(=O)[C@H](Cc2ccc(O)cc2)NC1=O (HELM PEPTIDE1{C.Y.N.P.T.T.Y.Q.C.D}$PEPTIDE1,PEPTIDE1,1:R3-9:R3$$$V2.0) | inactive
7 | CSCC[C@@H]1NC(=O)[C@H](CCC(N)=O)NC(=O)[C@H](Cc2ccc(O)cc2)NC(=O)[C@H]([C@@H](C)O)NC(=O)[C@H]([C@@H](C)O)NC(=O)[C@@H]2CCCN2C(=O)[C@H](CC(N)=O)NC(=O)[C@H](Cc2ccc(O)cc2)NC(=O)[C@@H](NC(=O)[C@H](CCSC)NC(=O)[C@H](CC(C)C)NC(=O)[C@@H]2CCCN2)CSSC[C@@H](C(=O)O)NC1=O (HELM PEPTIDE1{P.L.M.C.Y.N.P.T.T.Y.Q.M.C}$PEPTIDE1,PEPTIDE1,4:R3-13:R3$$$V2.0) | Active
8 | CSCC[C@@H]1NC(=O)[C@H](CCC(N)=O)NC(=O)[C@H](Cc2ccc(O)cc2)NC(=O)[C@H]([C@@H](C)O)NC(=O)[C@H]([C@@H](C)O)NC(=O)[C@@H]2CCCN2C(=O)[C@H](CC(N)=O)NC(=O)[C@H](Cc2ccc(O)cc2)NC(=O)[C@H](CC(C)C)NC(=O)[C@H](CCSC)NC(=O)[C@H](CC(C)C)NC(=O)[C@@H]2CCCN2C(=O)[C@@H]2CCCN2C(=O)[C@@H](N)CSSC[C@@H](C(=O)O)NC(=O)CNC(=O)[C@H](CCC(=O)O)NC(=O)[C@@H]2CCCN2C(=O)[C@H](C(C)C)NC(=O)[C@H](CC(=O)O)NC1=O (HELM PEPTIDE1{C.P.P.L.M.L.Y.N.P.T.T.Y.Q.M.D.V.P.E.G.C}$PEPTIDE1,PEPTIDE1,1:R3-20:R3$$$V2.0) | Active

Continued, values first:

Row | inhibition | SMILES
9 | inactive | CSCC[C@@H]1NC(=O)[C@H](CCC(N)=O)NC(=O)[C@H](Cc2ccc(O)cc2)NC(=O)[C@H]([C@@H](C)O)NC(=O)[C@H]([C@@H](C)O)NC(=O)[C@@H]2CCCN2C(=O)[C@H](CC(N)=O)NC(=O)[C@H](Cc2ccc(O)cc2)NC(=O)[C@@H](N)CSSC[C@@H](C(=O)N[C@H](C(=O)O)C(C)C)NC1=O (HELM PEPTIDE1{C.Y.N.P.T.T.Y.Q.M.C.V}$PEPTIDE1,PEPTIDE1,1:R3-10:R3$$$V2.0)
10 | inactive | CSCC[C@@H]1NC(=O)[C@H](CCC(N)=O)NC(=O)[C@H](Cc2ccc(O)cc2)NC(=O)[C@H]([C@@H](C)O)NC(=O)[C@H]([C@@H](C)O)NC(=O)[C@@H]2CCCN2C(=O)[C@H](CC(N)=O)NC(=O)[C@H](Cc2ccc(O)cc2)NC(=O)[C@@H](N)CSSC[C@@H](C(=O)N[C@H](C(=O)N[C@@H](CC(N)=O)C(=O)O)C(C)C)NC1=O (HELM PEPTIDE1{C.Y.N.P.T.T.Y.Q.M.C.V.N}$PEPTIDE1,PEPTIDE1,1:R3-10:R3$$$V2.0)

target: Epidermal growth factor receptor (Homo sapiens) (UniProt P00533); assay: Human recombinant EGF receptor dimer amount expressed in A431 cells at 10 uM after 10 mins by immunoblotting analysis relative to control; conditions: A-431

Row | residual activity | SMILES
11 | 80% | CSCC[C@@H]1NC(=O)[C@H](CCC(N)=O)NC(=O)[C@H](Cc2ccc(O)cc2)NC(=O)[C@H]([C@@H](C)O)NC(=O)[C@H]([C@@H](C)O)NC(=O)[C@@H]2CCCN2C(=O)[C@H](CC(N)=O)NC(=O)[C@H](Cc2ccc(O)cc2)NC(=O)[C@H](CC(C)C)NC(=O)[C@@H](N)CSSC[C@@H](C(=O)O)NC(=O)[C@H](CC(=O)O)NC1=O (HELM PEPTIDE1{C.L.Y.N.P.T.T.Y.Q.M.D.C}$PEPTIDE1,PEPTIDE1,1:R3-12:R3$$$V2.0)
12 | 73% | CC(C)C[C@@H]1NC(=O)[C@H](CCC(N)=O)NC(=O)[C@H](Cc2ccc(O)cc2)NC(=O)[C@H]([C@@H](C)O)NC(=O)[C@H]([C@@H](C)O)NC(=O)[C@@H]2CCCN2C(=O)[C@H](CC(N)=O)NC(=O)[C@H](Cc2ccc(O)cc2)NC(=O)[C@@H](N)CSSC[C@@H](C(=O)O)NC1=O (HELM PEPTIDE1{C.Y.N.P.T.T.Y.Q.L.C}$PEPTIDE1,PEPTIDE1,1:R3-10:R3$$$V2.0)
13 | 73% | C[C@@H](O)[C@@H]1NC(=O)[C@H]([C@@H](C)O)NC(=O)[C@@H]2CCCN2C(=O)[C@H](CC(N)=O)NC(=O)[C@H](Cc2ccc(O)cc2)NC(=O)[C@@H](N)CSSC[C@@H](C(=O)O)NC(=O)[C@H](CC[S+](C)[O-])NC(=O)[C@H](CCC(N)=O)NC(=O)[C@H](Cc2ccc(O)cc2)NC1=O (some centres undefined) (HELM PEPTIDE1{C.Y.N.P.T.T.Y.Q.[CS(=O)CC[C@H](N[*:1])C(=O)[*:2]].C}$PEPTIDE1,PEPTIDE1,1:R3-10:R3$$$V2.0)
14 | 80% | CSCC[C@@H]1NC(=O)[C@H](CCC(N)=O)NC(=O)[C@H](Cc2ccc(O)cc2)NC(=O)[C@H]([C@@H](C)O)NC(=O)[C@H]([C@@H](C)O)NC(=O)[C@@H]2CCCN2C(=O)[C@H](CC(N)=O)NC(=O)[C@H](Cc2ccc(O)cc2)NC(=O)[C@H](CC(C)C)NC(=O)[C@@H](N)CSSC[C@@H](C(=O)O)NC1=O (HELM PEPTIDE1{C.L.Y.N.P.T.T.Y.Q.M.C}$PEPTIDE1,PEPTIDE1,1:R3-11:R3$$$V2.0)
15 | 73% | CCCC[C@@H]1NC(=O)[C@H](CCC(N)=O)NC(=O)[C@H](Cc2ccc(O)cc2)NC(=O)[C@H]([C@@H](C)O)NC(=O)[C@H]([C@@H](C)O)NC(=O)[C@@H]2CCCN2C(=O)[C@H](CC(N)=O)NC(=O)[C@H](Cc2ccc(O)cc2)NC(=O)[C@@H](N)CSSC[C@@H](C(=O)O)NC1=O (HELM PEPTIDE1{C.Y.N.P.T.T.Y.Q.[Nle].C}$PEPTIDE1,PEPTIDE1,1:R3-10:R3$$$V2.0)
16 | 80% | CSCC[C@@H]1NC(=O)[C@H](CCC(N)=O)NC(=O)[C@H](Cc2ccc(O)cc2)NC(=O)[C@H]([C@@H](C)O)NC(=O)[C@H]([C@@H](C)O)NC(=O)[C@@H]2CCCN2C(=O)[C@H](CC(N)=O)NC(=O)[C@H](Cc2ccc(O)cc2)NC(=O)[C@@H](N)CSSC[C@@H](C(=O)O)NC(=O)[C@H](CC(=O)O)NC1=O (HELM PEPTIDE1{C.Y.N.P.T.T.Y.Q.M.D.C}$PEPTIDE1,PEPTIDE1,1:R3-11:R3$$$V2.0)
17 | 64% | CSCC[C@@H]1NC(=O)[C@H](CCC(N)=O)NC(=O)[C@H](Cc2ccc(O)cc2)NC(=O)[C@H]([C@@H](C)O)NC(=O)[C@H]([C@@H](C)O)NC(=O)[C@@H]2CCCN2C(=O)[C@H](CC(N)=O)NC(=O)[C@H](Cc2ccc(O)cc2)NC(=O)[C@@H](NC(=O)[C@@H](N)CCSC)CSSC[C@@H](C(=O)O)NC1=O (HELM PEPTIDE1{M.C.Y.N.P.T.T.Y.Q.M.C}$PEPTIDE1,PEPTIDE1,2:R3-11:R3$$$V2.0)
18 | 73% | C[C@@H]1NC(=O)[C@H](CCC(N)=O)NC(=O)[C@H](Cc2ccc(O)cc2)NC(=O)[C@H]([C@@H](C)O)NC(=O)[C@H]([C@@H](C)O)NC(=O)[C@@H]2CCCN2C(=O)[C@H](CC(N)=O)NC(=O)[C@H](Cc2ccc(O)cc2)NC(=O)[C@@H](N)CSSC[C@@H](C(=O)O)NC1=O (HELM PEPTIDE1{C.Y.N.P.T.T.Y.Q.A.C}$PEPTIDE1,PEPTIDE1,1:R3-10:R3$$$V2.0)
19 | 73% | C[C@@H](O)[C@@H]1NC(=O)[C@H]([C@@H](C)O)NC(=O)[C@@H]2CCCN2C(=O)[C@H](CC(N)=O)NC(=O)[C@H](Cc2ccc(O)cc2)NC(=O)[C@@H](N)CSSC[C@@H](C(=O)O)NC(=O)[C@H](CCC(N)=O)NC(=O)[C@H](CCC(N)=O)NC(=O)[C@H](Cc2ccc(O)cc2)NC1=O (HELM PEPTIDE1{C.Y.N.P.T.T.Y.Q.Q.C}$PEPTIDE1,PEPTIDE1,1:R3-10:R3$$$V2.0)
